Activity calls are given as the source filed them. The rule behind the calls is not given here.
What was measured:
Mus musculus [1] = assay: Antidepressant activity in po dosed ICEM:CET (SPF Caw) mouse assessed as antagonism of reserpine-induced hypothermia administered via gavage 30 mins before reserpine challenge measured 4 hrs after reserpine treatment; assay type: functional; conditions: Mus musculus, ICEM:CET(SPF Caw), po; read-out: ED50
How it was run: (§1)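 Groups of ten male mice (18-22 g), fasted 9 h with water until 2 h pre-test. Oral gavage in 0.5% Methocel at doses below the 25 mg/kg screen, 30 min before reserpine 2.5 mg/kg ip. Blepharospasm scored blind at 1 h, rectal temperature at 4 h. ED50 estimated by eye-fit linear plots on semilogarithmic paper.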

Mus musculus [2] = assay: Anticonvulsant activity in po dosed ICEM:CET (SPF Caw) mouse assessed as antagonism of pentylenetetrazole-induced flexor-extensor tonic convulsions administered via gavage 30 mins before pentylenetetrazole challenge; assay type: functional; conditions: Mus musculus, ICEM:CET(SPF Caw), po; read-out: ED50
How it was run: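 Male mice, 18-22 g, dosed orally by gavage in 0.5% Methocel (0.1 mL/10 g), starting at a 50 mg/kg screening dose, then graded doses. Pentylenetetrazole 130 mg/kg ip given 30 min later. Ten mice per dose and for controls. Dose preventing flexor-extensor tonic convulsions in 50% of animals read from dose-response curves (ED50).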

Mus musculus [3] = assay: Antidepressant activity in po dosed ICEM:CET (SPF Caw) mouse assessed as antagonism of reserpine-induced blepharospasm administered via gavage 30 mins before reserpine challenge measured 1 hr after reserpine treatment; assay type: functional; conditions: Mus musculus, ICEM:CET(SPF Caw), po; read-out: ED50; how it was run: as §1
[4] = Orientative acute toxicity in po dosed ICEM:CET (SPF Caw) mouse administered via gavage measured for 60 mins after drug dosing by Irwin's test; assay type: organism-based; conditions: ICEM:CET (SPF Caw), in vivo
How it was run: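 Male ICEM:CET (SPF Caw) mice, 18-22 g. Oral gavage, suspended or dissolved in 0.5% Methocel at 0.1 mL/10 g body weight. Doses of at least 25, 50, 100, 200, 400 and 800 mg/kg, four animals per dose. Animals were observed closely for 60 min after dosing during Irwin's symptomatologic test, and an approximate LD50 was estimated.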

Mus musculus [5] = assay: Antidepressant activity in ICEM:CET (SPF Caw) mouse assessed as antagonism of reserpine-induced hypothermia at 25 mg/kg, po administered via gavage 30 mins before reserpine challenge measured 4 hrs after reserpine treatment; assay type: functional, organism-based; design: dose 25 mg/kg
How it was run: (§2)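 Male mice, 18-22 g, groups of ten, housed the evening before with a 9-h fast and water until 2 h before testing. Gavage dosing at 25 mg/kg in 0.5% Methocel, 30 min before reserpine 2.5 mg/kg ip in 0.5% acetic acid. Read blind: blepharospasm scored (Rubin scale) at 1 h, rectal thermocouple temperature at 4 h.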

Mus musculus [6] = assay: Antidepressant activity in ICEM:CET (SPF Caw) mouse assessed as antagonism of reserpine-induced blepharospasm at 25 mg/kg, po administered via gavage 30 mins before reserpine challenge measured 1 hr after reserpine treatment; assay type: functional, organism-based; design: dose 25 mg/kg; how it was run: as §2

SMILES: CNC1CN(C2c3ccccc3C3(CC3)c3ccccc32)C1
- ED50 (Mus musculus [1]): 11.4 mg/kg
- ED50 (Mus musculus [2]): 18.5 mg/kg
- ED50 (Mus musculus [3]): 4.4 mg/kg
- LD50 at 1 h [4]: 200 mg/kg

SMILES: c1ccc(CNC2CN(C3c4ccccc4CCc4ccccc43)C2)cc1
- ED50 (Mus musculus [1]): > 25 mg/kg
- ED50 (Mus musculus [2]): > 50 mg/kg
- ED50 (Mus musculus [3]): 12 mg/kg
- LD50 at 1 h [4]: 800 mg/kg

SMILES: CNCCN(C)C1c2ccccc2CCc2ccccc21
- ED50 (Mus musculus [1]): > 25 mg/kg
- ED50 (Mus musculus [2]): 18 mg/kg
- ED50 (Mus musculus [3]): > 25 mg/kg
- LD50 at 1 h [4]: 200 mg/kg

SMILES: CC(C)(C)N1CC(N2c3ccccc3CCc3ccccc32)C1
- Activity (Mus musculus [5]): inactive
- Activity (Mus musculus [6]): inactive

SMILES: c1ccc2c(c1)CCc1ccccc1C2N1CCNCC1
- ED50 (Mus musculus [1]): > 25 mg/kg
- ED50 (Mus musculus [2]): > 50 mg/kg
- ED50 (Mus musculus [3]): 24 mg/kg
- LD50 at 1 h [4]: 50 mg/kg

SMILES: CC(=O)N(C)C1CN(C2c3ccccc3CCc3ccccc32)C1
- ED50 (Mus musculus [1]): > 25 mg/kg
- ED50 (Mus musculus [2]): 28 mg/kg
- ED50 (Mus musculus [3]): > 25 mg/kg
- LD50 at 1 h [4]: 400 mg/kg

SMILES: CN(C)C1CN(C2c3ccccc3CSc3ccccc32)C1 (stereo not drawn)
- ED50 (Mus musculus [1]): > 25 mg/kg
- ED50 (Mus musculus [2]): 19 mg/kg
- ED50 (Mus musculus [3]): > 25 mg/kg
- LD50 at 1 h [4]: 400 mg/kg

SMILES: NC1CN(C2c3ccccc3CCc3ccccc32)C1
- ED50 (Mus musculus [1]): 12 mg/kg
- ED50 (Mus musculus [2]): 17 mg/kg
- ED50 (Mus musculus [3]): 5 mg/kg
- LD50 at 1 h [4]: 200 mg/kg

SMILES: CC(C)NC1CN(C2c3ccccc3COc3ccccc32)C1 (stereo not drawn)
- ED50 (Mus musculus [1]): 24.5 mg/kg
- ED50 (Mus musculus [2]): 27 mg/kg
- ED50 (Mus musculus [3]): 3.9 mg/kg
- LD50 at 1 h [4]: 200 mg/kg

SMILES: c1ccc2c(c1)CCc1ccccc1C2N1CC(n2ccnc2)C1
- ED50 (Mus musculus [1]): > 25 mg/kg
- ED50 (Mus musculus [2]): 17.7 mg/kg
- ED50 (Mus musculus [3]): > 25 mg/kg
- LD50 at 1 h [4]: 200 mg/kg

SMILES: CC(C)NC1CN(C2c3ccccc3CCc3ccccc32)C1
- ED50 (Mus musculus [1]): 8.5 mg/kg
- ED50 (Mus musculus [2]): 23.3 mg/kg
- ED50 (Mus musculus [3]): 6.5 mg/kg
- LD50 at 1 h [4]: 200 mg/kg

SMILES: CNC1CN(C2c3ccccc3CSc3ccccc32)C1 (stereo not drawn)
- ED50 (Mus musculus [1]): > 25 mg/kg
- ED50 (Mus musculus [2]): 14.7 mg/kg
- ED50 (Mus musculus [3]): 12 mg/kg
- LD50 at 1 h [4]: 200 mg/kg

SMILES: CNCC1CN(C2c3ccccc3CCc3ccccc32)C1
- ED50 (Mus musculus [1]): > 25 mg/kg
- ED50 (Mus musculus [2]): > 50 mg/kg
- ED50 (Mus musculus [3]): > 25 mg/kg
- LD50 at 1 h [4]: 200 mg/kg

SMILES: CC(C)N1CC(N2c3ccccc3COc3ccccc32)C1
- Activity (Mus musculus [5]): inactive
- Activity (Mus musculus [6]): inactive

SMILES: CNC1CCN(C2c3ccccc3CCc3ccccc32)C1 (stereo not drawn)
- ED50 (Mus musculus [1]): > 25 mg/kg
- ED50 (Mus musculus [2]): 45 mg/kg
- ED50 (Mus musculus [3]): > 25 mg/kg
- LD50 at 1 h [4]: 200 mg/kg

SMILES: CNC1CN(C2c3ccccc3CSc3ccc(OC)cc32)C1 (stereo not drawn)
- ED50 (Mus musculus [1]): > 25 mg/kg
- ED50 (Mus musculus [2]): > 50 mg/kg
- ED50 (Mus musculus [3]): 21.8 mg/kg
- LD50 at 1 h [4]: 400 mg/kg

SMILES: CN(C)C1CN(C2c3ccccc3COc3ccc(Cl)cc32)C1 (stereo not drawn)
- ED50 (Mus musculus [1]): > 25 mg/kg
- ED50 (Mus musculus [2]): > 50 mg/kg
- ED50 (Mus musculus [3]): > 25 mg/kg
- LD50 at 1 h [4]: 100 mg/kg

SMILES: CNC1(C)CN(C2c3ccccc3CCc3ccccc32)C1
- ED50 (Mus musculus [1]): > 25 mg/kg
- ED50 (Mus musculus [2]): 44.6 mg/kg
- ED50 (Mus musculus [3]): > 25 mg/kg
- LD50 at 1 h [4]: 200 mg/kg

SMILES: CNC1CN(C2c3ccccc3CCc3ccccc32)C1C (stereo not drawn)
- ED50 (Mus musculus [1]): 10.5 mg/kg
- ED50 (Mus musculus [2]): 25 mg/kg
- ED50 (Mus musculus [3]): 9 mg/kg
- LD50 at 1 h [4]: 400 mg/kg

SMILES: CCNC1CN(C2c3ccccc3CCc3ccccc32)C1
- ED50 (Mus musculus [1]): 12.5 mg/kg
- ED50 (Mus musculus [2]): 16.7 mg/kg
- ED50 (Mus musculus [3]): 10 mg/kg
- LD50 at 1 h [4]: 200 mg/kg

SMILES: CC(Cc1ccccc1)NC1CN(C2c3ccccc3CCc3ccccc32)C1 (stereo not drawn)
- ED50 (Mus musculus [1]): > 25 mg/kg
- ED50 (Mus musculus [2]): > 50 mg/kg
- ED50 (Mus musculus [3]): > 25 mg/kg
- LD50 at 1 h [4]: > 800 mg/kg

SMILES: CNC1CN(C2c3ccccc3CCc3ccc(OC)cc32)C1 (stereo not drawn)
- ED50 (Mus musculus [1]): > 25 mg/kg
- ED50 (Mus musculus [2]): > 50 mg/kg
- ED50 (Mus musculus [3]): 14 mg/kg
- LD50 at 1 h [4]: 200 mg/kg

SMILES: c1ccc2c(c1)COc1ccccc1N2C1CNC1
- Activity (Mus musculus [5]): inactive
- Activity (Mus musculus [6]): inactive

SMILES: CC(C)N1CC(N2c3ccccc3CCc3ccccc32)C1
- Activity (Mus musculus [5]): inactive
- Activity (Mus musculus [6]): inactive

SMILES: CC(C)N1CC(CN2c3ccccc3CCc3ccccc32)C1
- Activity (Mus musculus [5]): inactive
- Activity (Mus musculus [6]): inactive

SMILES: CNC1CN(C(c2ccccc2)c2ccccc2)C1
- ED50 (Mus musculus [1]): > 25 mg/kg
- ED50 (Mus musculus [2]): 9.6 mg/kg
- ED50 (Mus musculus [3]): 3.5 mg/kg
- LD50 at 1 h [4]: 200 mg/kg

SMILES: CNCC1CCN1C1c2ccccc2CCc2ccccc21 (stereo not drawn)
- ED50 (Mus musculus [1]): > 25 mg/kg
- ED50 (Mus musculus [2]): > 50 mg/kg
- ED50 (Mus musculus [3]): > 25 mg/kg
- LD50 at 1 h [4]: > 800 mg/kg

— ChEMBL document CHEMBL3227978, “Azetidine derivatives of tricyclic antidepressant agents” (J Med Chem, 1979)
